The target of this assay is Metabotropic glutamate receptor 6 (Homo sapiens) (UniProt O15303). In words: Fold shift in glutamate response at human mGluR6, Tl+ flux in HEK/GIRK cells, selectivity profiling for mGluR5 PAMs (AID 588730). The conditions noted are these: HEK/GIRK hmGluR6, thallium flux, glutamate CRC fold shift, at 10 µM; for Emax: measured here: glutamate max response with compound. The essentials: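 Assay system: human mGlu6 in HEK/GIRK cells. Signal: FluoZin2 thallium flux fluorescence. Evaluation: fold shift, ratio of control glutamate EC50 to EC50 with compound.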

This note sets out measurements from PubChem BioAssay AID588730 (Vanderbilt Specialized Chemistry Center, 2011).

Active and inactive are the calls of the source.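 The calls were made as follows: active = fold shift at most 0.5 or above 2, or agonist peak response under 75 or over 125 percent; inactive = the rest.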

Chain of Metabotropic glutamate receptor 6 (Homo sapiens) (O15303 whole entry, looked up): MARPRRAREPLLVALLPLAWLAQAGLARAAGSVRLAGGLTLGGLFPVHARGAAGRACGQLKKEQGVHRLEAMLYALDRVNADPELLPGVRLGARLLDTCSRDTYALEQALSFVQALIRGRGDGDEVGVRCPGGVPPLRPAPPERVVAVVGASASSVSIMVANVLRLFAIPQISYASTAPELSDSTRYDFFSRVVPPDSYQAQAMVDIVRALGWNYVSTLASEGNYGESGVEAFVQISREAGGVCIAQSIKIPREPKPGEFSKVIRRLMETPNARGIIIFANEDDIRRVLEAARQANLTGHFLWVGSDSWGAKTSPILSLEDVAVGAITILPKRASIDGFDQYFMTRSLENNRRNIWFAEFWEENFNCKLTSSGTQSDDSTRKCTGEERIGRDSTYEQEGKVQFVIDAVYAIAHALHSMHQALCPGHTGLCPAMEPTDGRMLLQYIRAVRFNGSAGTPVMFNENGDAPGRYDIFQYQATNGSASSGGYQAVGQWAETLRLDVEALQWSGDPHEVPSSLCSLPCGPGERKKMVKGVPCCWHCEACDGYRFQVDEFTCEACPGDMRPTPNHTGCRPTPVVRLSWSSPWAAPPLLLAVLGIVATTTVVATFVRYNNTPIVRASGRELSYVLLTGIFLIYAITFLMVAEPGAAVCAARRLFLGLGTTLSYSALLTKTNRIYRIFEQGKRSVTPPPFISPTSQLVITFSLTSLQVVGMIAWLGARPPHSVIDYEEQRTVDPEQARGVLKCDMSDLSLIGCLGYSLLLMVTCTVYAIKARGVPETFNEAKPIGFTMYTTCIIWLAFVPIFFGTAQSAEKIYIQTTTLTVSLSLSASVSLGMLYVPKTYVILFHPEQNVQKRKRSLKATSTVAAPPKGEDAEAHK

As for `CC1(NC(=O)c2ccc(C#Cc3cccc(F)c3)cn2)COC1`, the fold shift was 0.98 (inactive) and the maximum response (Emax) came to 90%.
As to `C[C@@H](NC(=O)c1ccc(C#Cc2cccc(F)c2)cn1)C(C)(C)O`, the fold shift is 1.04 (inactive) and the maximum response (Emax) came out at 93%.

As usually defined, the Emax is the greatest response seen or fitted, relative to the assay's reference.
